Reference: ChEMBL document CHEMBL3994573, “Cytotoxic Lanostanoids from Poria cocos” (J Nat Prod, 2016)

Experiments:
Format in all cases: functional, cell-based
K562 = test: Antiproliferative activity against human K562 cells after 72 hrs by MTT assay; conditions: K562, 72 h
How it was run: (§1)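 Leukemia cells (ATCC) grown in RPMI-1640 with 10% FCS, 2 mM glutamine, penicillin/streptomycin at 37 °C, 5% CO2. Seeded at 4 × 10^4 per well. Exposed 72 h to 1.25, 2.5, 5, 10 and 20 μg/mL (DMSO under 0.02%). MTT formazan dissolved in DMSO, read as OD570 − OD620. IC50 = concentration giving half the control absorbance. n = 4 wells per experiment, four separate experiments, ± SD.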

CCRF-CEM = test: Antiproliferative activity against human CCRF-CEM cells after 72 hrs by MTT assay; how it was run: as §1
MOLT-4 = test: Antiproliferative activity against human MOLT4 cells after 72 hrs by MTT assay; conditions: MOLT-4, 72 h; how it was run: as §1
HL-60 = test: Antiproliferative activity against human HL60 cells after 72 hrs by MTT assay; conditions: HL-60, 72 h; how it was run: as §1

| SMILES | IC50 (K562) [µM] | IC50 (CCRF-CEM) [µM] | IC50 (MOLT-4) [µM] | IC50 (HL-60) [µM] |
| --- | --- | --- | --- | --- |
| C=C(CC[C@@H](C(=O)O)[C@H]1[C@H](O)C[C@@]2(C)C3=CC[C@H]4C(C)(C)C(=O)CC[C@]4(C)C3=CC[C@]12C)C(C)C [POLYPORENIC ACID B] | 26.3 | 25.5 | 27.6 | 31.8 |
| CC(C)=CCC[C@@H](C(=O)O)[C@H]1[C@H](O)C[C@@]2(C)C3=CC[C@H]4C(C)(C)[C@@H](O)CC[C@]4(C)C3=CC[C@]12C | > 40 | > 40 | > 40 | > 40 |
| CC(C)=CCC[C@@H](C(=O)O)[C@H]1CC[C@@]2(C)C3=CC[C@H]4C(C)(C)[C@@H](O)CC[C@]4(C)C3=CC[C@]12C [DEHYDROTRAMETENOLIC ACID] | 14.8 | 13.1 | 16.2 | 20 |
| C=C(CC[C@@H](C(=O)O)[C@H]1[C@H](O)C[C@@]2(C)C3=CC[C@H]4C(C)(C)[C@@H](O)CC[C@]4(C)C3=CC[C@]12C)C(C)C [DEHYDROTUMULOSIC ACID] | > 40 | > 40 | > 40 | > 40 |
| CC(C)C(=O)CC[C@@H](C(=O)O)[C@H]1[C@H](O)C[C@@]2(C)C3=CC[C@H]4C(C)(C)[C@@H](O)CC[C@]4(C)C3=CC[C@]12C | > 40 | > 40 | > 40 | > 40 |
| COc1cccc2c1C(=O)c1c(O)c3c(c(O)c1C2=O)C[C@@](O)(C(=O)CO)C[C@@H]3O[C@H]1C[C@H](N)[C@H](O)[C@H](C)O1 [DOXORUBICIN] | 0.5 | 0.01 | 0.01 | 0.01 |
| C=C(CC[C@@H](C(=O)O)[C@H]1[C@H](O)C[C@@]2(C)C3=CC[C@H]4C(C)(C)[C@@H](OC(C)=O)CC[C@]4(C)C3=CC[C@]12C)C(C)C | 18.6 | 2.7 | 13.8 | 7.3 |
| C=C(CC[C@@H](C(=O)O)[C@H]1[C@H](O)C[C@@]2(C)[C@]34C=C[C@@]5(OO3)C(C)(C)[C@@H](OC(=O)CO)CC[C@]5(C)C4=CC[C@]12C)C(C)C | > 40 | > 40 | > 40 | > 40 |
| C=C(CC[C@@H](C(=O)O)[C@H]1[C@H](O)C[C@@]2(C)C3=C(CC[C@]12C)[C@@]1(C)CC[C@H](O)C(C)(C)[C@@H]1CC3=O)C(C)C | > 40 | > 40 | > 40 | > 40 |
| C=C(CC[C@@H](C(=O)O)[C@H]1[C@H](O)C[C@@]2(C)C3=CC=C4C(C)(C)C(=O)CC[C@]4(C)C3=CC[C@]12C)C(C)C | > 40 | > 40 | > 40 | > 40 |
| C=C(CC[C@@H](C(=O)O)[C@H]1[C@H](O)C[C@@]2(C)C3=CC[C@H]4C(C)(C)[C@H](O)CC[C@]4(C)C3=CC[C@]12C)C(C)C | > 40 | > 40 | > 40 | > 40 |
| C=C(CC[C@@H](C(=O)O)[C@H]1[C@H](O)C[C@@]2(C)[C@]34C=C[C@@]5(OO3)C(C)(C)[C@@H](O)CC[C@]5(C)C4=CC[C@]12C)C(C)C | > 40 | > 40 | > 40 | > 40 |
| CC(C)C(=O)CC[C@@H](C(=O)O)[C@H]1[C@H](O)C[C@@]2(C)C3=CC[C@H]4C(C)(C)[C@H](O)CC[C@]4(C)C3=CC[C@]12C | > 40 | > 40 | > 40 | > 40 |
| C=C(CC[C@@H](C(=O)O)[C@H]1[C@H](O)C[C@@]2(C)C3=C(CC[C@]12C)[C@@]1(C)CC[C@@H](O)C(C)(C)[C@@H]1CC3=O)C(C)C | > 40 | > 40 | > 40 | > 40 |
| C=C(CC[C@@H](C(=O)O)[C@H]1[C@H](O)C[C@@]2(C)C3=CCC4[C@](C)(CC[C@H](O)[C@]4(C)CO)C3=CC[C@]12C)C(C)C (stereo partly specified) | > 40 | > 40 | > 40 | > 40 |
| C=C(C)C(=O)CC[C@@H](C(=O)O)[C@H]1[C@H](O)C[C@@]2(C)C3=C(CC[C@]12C)[C@@]1(C)CC[C@H](O)C(C)(C)[C@@H]1CC3 | > 40 | > 40 | > 40 | > 40 |
| C=C(CC[C@@H](C(=O)O)[C@H]1CC[C@@]2(C)C3=CC[C@H]4C(C)(C)[C@@H](O)CC[C@]4(C)C3=CC[C@]12C)C(C)C [DEHYDROEBURICOIC ACID] | 25.6 | 6.3 | 14.3 | 6 |
| CC(C)=CCC[C@@H](C(=O)O)[C@H]1[C@H](O)C[C@@]2(C)C3=C(CC[C@]12C)[C@@]1(C)CC[C@H](O)C(C)(C)[C@@H]1CC3 | > 40 | > 40 | > 40 | > 40 |
| C=C(CC[C@@H](C(=O)O)[C@H]1[C@H](O)C[C@@]2(C)C3=CC[C@@H](C(=C)C)[C@](C)(CCC(=O)O)C3=CC[C@]12C)C(C)C [PORICOIC ACID A] | > 40 | > 40 | > 40 | > 40 |
